This passage reports Activity, IC50 and inhibition results from ChEMBL document CHEMBL1142206, “Cysteine protease inhibitors block Toxoplasma gondii microneme secretion and cell invasion” (Antimicrob Agents Chemother, 2007).

The subject of assay [1] is Toxoplasma gondii. As to the kind of experiment: Inhibition of Toxoplasma gondii 2F1 invasion in HFF cells assessed as beta-galactosidase activity at 10 uM. The class given is functional, organism-based. Summed up:
(§1)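 2F1 tachyzoites in invasion medium (DMEM, 1% FBS, 10 mM HEPES) at 4 × 10^6/ml, preincubated 15 min at room temperature with inhibitor (10 or 50 μM) or DMSO, then loaded onto HFF monolayers for 30 min at 37°C, 5% CO2. Washed six times with cold PBS containing Ca/Mg, lysed, and β-gal measured with CPRG (45 min, 37°C) at A550. Two independent experiments in duplicate.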

The subject of assay [2] is Toxoplasma gondii. The assay can be described thus: Inhibition of Toxoplasma gondii 2F1 invasion in HFF cells by red/green invasion assay. Format: functional, organism-based. The settings on record: 2F1, HFF. Summed up: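 Red/green assay: 2F1 parasites (5 × 10^7/ml in invasion medium) preincubated 15 min at room temperature with inhibitor (0.1 to 100 μM) or DMSO, then put on HFF for 15 min at 37°C. After fixation, attached parasites were stained with rabbit anti-SAG1 before permeabilization and invaded ones with MAb 9E11 after 0.1% Triton; DAPI marked nuclei. Associated parasites per host nucleus normalized to solvent control; three experiments, eight fields/well.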

The subject of assay [3] is Toxoplasma gondii. As to the kind of experiment: Reduction of MIC5 secretion in Toxoplasma gondii 2F1 at 50 uM. The class given is functional, organism-based. Summed up: (§2)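 2F1 parasites in DGH medium (DMEM, 2 mM glutamine, 10 mM HEPES), ~3–6 × 10^7 per reaction, pretreated 15 min at room temperature with 50 μM inhibitor or DMSO. Induced secretion used 2 min at 37°C with 1% ethanol; basal secretion used 20 min at 37°C without ethanol. Supernatant (ESA) immunoblotted for MIC2, AMA1, MIC5, MIC10 and GRA1; chemiluminescence quantified by CCD.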

The test system of assay [4] is Toxoplasma gondii. As to the kind of experiment: Inhibition of Toxoplasma gondii 2F1 invasion in HFF cells assessed as beta-galactosidase activity at 50 uM relative to control. The class given is functional. Particulars: 2F1, HFF. Summed up: as §1
Assay [5] concerns Toxoplasma gondii. As to the kind of experiment: Reduction of AMA1 secretion in Toxoplasma gondii 2F1 at 50 uM. Format: functional, organism-based. The essentials: as §2
Assay [6] concerns Toxoplasma gondii. As to the kind of experiment: Inhibition of microneme protein secretion in Toxoplasma gondii 2F1.
Assay [7] relates to Toxoplasma gondii. The assay can be described thus: Reduction of MIC10 secretion in Toxoplasma gondii 2F1 at 50 uM. The class given is functional, organism-based. The essentials: as §2
Assay [8] concerns Toxoplasma gondii. As to the kind of experiment: Effect on gliding motility in Toxoplasma gondii RH at 50 uM. The class given is functional, organism-based. The essentials: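 RH tachyzoites in HHE medium (HBSS, 10 mM HEPES, 1 mM EGTA), pretreated 15 min at room temperature with 50 μM inhibitor or DMSO, then allowed to glide 15 min at 37°C on slides coated with 50% FBS or poly-L-lysine. Fixed, and SAG1-containing trails stained with MAb 9E11 and visualized by epifluorescence at ×600.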

The source made the active and inactive calls. The calls are words filed in the database; no cut-off is given here.

What is called IC50 is the concentration needed to halve the response being measured. In general, inhibition refers to the percentage by which the read-out fell short of the control.

With `CC(=O)N[C@@H](Cc1ccc(O)cc1)C(=O)N[C@@H](CCCNC(=N)N)C(=O)N[C@@H](CC(C)C)C(=O)N[C@H](/C=C/S(=O)(=O)c1ccccc1)CC(N)=O`, the result in assay [1] was inactive.

`CC(=O)N[C@@H](Cc1ccc(O)cc1)C(=O)N[C@@H](CCCNC(=N)N)C(=O)N[C@@H](CCCCN)C(=O)N[C@H](/C=C/S(=O)(=O)c1ccccc1)CC(N)=O`: the result in assay [1] was inactive.

As to `CC(=O)N1CCC[C@H]1C(=O)N[C@@H](CCCCN)C(=O)N[C@@H](CCCNC(=N)N)C(=O)N[C@H](/C=C/S(=O)(=O)c1ccccc1)CC(N)=O`, the outcome in assay [1] was inactive.

In the case of `CCOC(=O)[C@H]1O[C@@H]1C(=O)N[C@@H](CC(C)C)C(=O)NCCC(C)C`, in assay [1], the outcome was inactive.

With `CC(=O)N1CCC[C@H]1C(=O)N[C@@H](CCCNC(=N)N)C(=O)N[C@@H](CCCCN)C(=O)N[C@H](/C=C/S(=O)(=O)c1ccccc1)CC(N)=O`, the outcome in assay [1] was inactive.

Turning to `CC(=O)N[C@@H](Cc1ccc(O)cc1)C(=O)N[C@@H](CCCCN)C(=O)N[C@@H](CCCCN)C(=O)N[C@H](/C=C/S(=O)(=O)c1ccccc1)CC(N)=O`, the result in assay [1] was inactive.

Take `CC(C)C[C@@H](/C=C/S(C)(=O)=O)NC(=O)[C@H](CC(C)C)NC(=O)[C@H](CC(C)C)NC(=O)[C@@H](N)Cc1ccc(O)cc1`: in assay [1], the outcome was inactive.

Take `CC(=O)N1CCC[C@H]1C(=O)N[C@@H](CCCCN)C(=O)N[C@@H](CCCCN)C(=O)N[C@H](/C=C/S(=O)(=O)c1ccccc1)CC(N)=O`: in assay [1], the outcome was inactive.

As for `CC(=O)N1CCC[C@H]1C(=O)N[C@@H](CCCNC(=N)N)C(=O)N[C@@H](CC(C)C)C(=O)N[C@H](/C=C/S(=O)(=O)c1ccccc1)CC(N)=O`, the outcome in assay [1] was inactive.

With `CCC(C)[C@H](NC(=O)C1OC1C(=O)NCC(C)C)C(=O)N1CCC[C@@H]1C(=O)O` (stereo partly drawn), the outcome in assay [1] was inactive.

As to `CC(C)C[C@H](/C=C/S(=O)(=O)c1ccccc1)NC(=O)[C@@H](CC(C)C)NC(=O)[C@@H](CC(C)C)NC(=O)OCc1ccccc1`, the IC50 was determined as 12.5 µM in assay [2] and 50 µM in assay [6]. Moreover, the outcome in assay [1] was inactive. Moreover, the result in assay [3], in assay [5], in assay [7] and in assay [8] was Active. Also, the inhibition at 50 µM in assay [4] was 50%.

In the case of `Cc1cccc(C)c1C(=O)OCC(=O)CN`, in assay [1], the outcome was inactive.

As for `Cc1cccc(C)c1C(=O)OCC(=O)[C@@H](N)CC(N)=O`, in assay [1], the result was inactive.

Consider `O=c1oc(Cl)c(Cl)c2ccccc12`, for which, in assay [2], the IC50 was 12.5 µM. Besides, in assay [1], the result was inactive.

With `CC(C)C[C@@H](NC(=O)N1CCOCC1)C(=O)N[C@@H](/C=C/S(=O)(=O)c1ccccc1)CCc1ccccc1`, the IC50 in assay [2] was 10 µM; in assay [6] it was 25 µM. In addition, the outcome in assay [3], in assay [5], in assay [7] and in assay [8] was Active. The inhibition at 50 µM in assay [4] was determined as 70%.

Consider `CC(C)C[C@H](NC(=O)[C@H]1O[C@@H]1C(=O)O)C(=O)NCCCCN=C(N)N`, for which, in assay [1], the outcome was inactive.

As to `CC(=O)N[C@@H](Cc1ccc(O)cc1)C(=O)N[C@@H](CCCCN)C(=O)N[C@@H](CCCNC(=N)N)C(=O)N[C@H](/C=C/S(=O)(=O)c1ccccc1)CC(N)=O`, the result in assay [1] was inactive.

Consider `CC(=O)N[C@@H](Cc1ccc(O)cc1)C(=O)N[C@@H](CCCCN)C(=O)N[C@@H](CC(C)C)C(=O)N[C@H](/C=C/S(=O)(=O)c1ccccc1)CC(N)=O`, for which the outcome in assay [1] was inactive.

Regarding `CN1CCN(C(=O)N[C@@H](Cc2ccccc2)C(=O)N[C@H](/C=C/S(=O)(=O)c2ccccc2)CCc2ccccc2)CC1`, the result in assay [1] was inactive.

Take `CC(C)C[C@H](/C=C/S(=O)(=O)c1ccccc1)NC(=O)[C@@H](CC(C)C)NC(=O)[C@@H](CC(C)C)NC(=O)Cc1cc(I)c(O)c([N+](=O)[O-])c1`: the result in assay [1] was inactive.

On to `CC(=O)N1CCC[C@H]1C(=O)N[C@@H](CCCCN)C(=O)N[C@@H](CC(C)C)C(=O)N[C@H](/C=C/S(=O)(=O)c1ccccc1)CC(N)=O`, for which the result in assay [1] was inactive.

Regarding `CCOC(=O)C1OC1C(=O)N[C@@H](CC(C)C)C(=O)NCCc1ccc(O)cc1` (stereo partly drawn), the outcome in assay [1] was inactive.

With `Cc1cccc(C)c1C(=O)OCC(=O)[C@@H](N)CC(C)C`, the outcome in assay [1] was inactive.

`Cc1cccc(C)c1C(=O)OCC(=O)[C@@H](N)CCCNC(=N)N`: the result in assay [1] was inactive.
